Tests used:
Type in all cases: functional
SK-OV-3 = assay: Antiproliferative activity against human SKOV3 cells after 48 hrs by sulforhodamine B assay; details: SK-OV-3, 48 h
In short: (§1)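 Cells grown in RPMI 1640 with 5% FBS and 2 mM L-glutamine, plated at 5000–40,000 cells/well and preincubated 24 h at 37 °C, 5% CO2. Five drug concentrations (10-fold or ½-log dilutions from DMSO stocks) applied for 48 h. TCA-fixed (final 10% adherent, 16% suspension), SRB-stained, A515 read. Growth versus time-zero and control wells gave GI50, TGI, LC50.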

DU-145 = assay: Antiproliferative activity against human DU145 cells after 48 hrs by sulforhodamine B assay; details: DU-145, 48 h; in short: as §1
OVCAR-5 = assay: Antiproliferative activity against human OVCAR5 cells after 48 hrs by sulforhodamine B assay; details: OVCAR-5, 48 h; in short: as §1
NCI/ADR-RES = assay: Antiproliferative activity against human NCI/ADR-RES cells after 48 hrs by sulforhodamine B assay; in short: as §1
NCI-H322M = assay: Antiproliferative activity against human NCI-H322M cells after 48 hrs by sulforhodamine B assay; in short: as §1
HOP-92 = assay: Antiproliferative activity against human HOP92 cells after 48 hrs by sulforhodamine B assay; details: HOP-92, 48 h; in short: as §1
A549 = assay: Antiproliferative activity against human A549 cells after 48 hrs by sulforhodamine B assay; details: A549, 48 h; in short: as §1
UACC-62 = assay: Antiproliferative activity against human UACC62 cells after 48 hrs by sulforhodamine B assay; details: UACC-62, 48 h
In short: (§2)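 Cells in RPMI 1640 with 5% FBS and 2 mM L-glutamine were seeded at 5000–40,000/well according to doubling time and preincubated 24 h at 37 °C in 5% CO2. Time-zero plates were TCA-fixed when drug was added. Five 10-fold or ½-log dilutions from DMSO stocks were added for 48 h. After SRB staining, A515 was read and GI50 derived from [(Ti−Tz)/(C−Tz)]×100 = 50.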

SK-MEL-5 = assay: Antiproliferative activity against human SK-MEL-5 cells after 48 hrs by sulforhodamine B assay; details: SK-MEL-5, 48 h; in short: as §1
SK-MEL-28 = assay: Antiproliferative activity against human SK-MEL-28 cells after 48 hrs by sulforhodamine B assay; details: SK-MEL-28, 48 h; in short: as §1
SK-MEL-2 = assay: Antiproliferative activity against human SK-MEL-2 cells after 48 hrs by sulforhodamine B assay; details: SK-MEL-2, 48 h; in short: as §1
MDA-MB-435 = assay: Antiproliferative activity against human MDA-MB-435 cells after 48 hrs by sulforhodamine B assay; details: MDA-MB-435, 48 h; in short: as §1
Malme-3M = assay: Antiproliferative activity against human MALME-3M cells after 48 hrs by sulforhodamine B assay; in short: as §1
RPMI-8226 = assay: Antiproliferative activity against human RPMI8226 cells after 48 hrs by sulforhodamine B assay; details: RPMI-8226, 48 h; in short: as §1
MOLT-4 = assay: Antiproliferative activity against human MOLT4 cells after 48 hrs by sulforhodamine B assay; details: MOLT-4, 48 h; in short: as §1
CCRF-CEM = assay: Antiproliferative activity against human CCRF-CEM cells after 48 hrs by sulforhodamine B assay; in short: as §1
SW-620 = assay: Antiproliferative activity against human SW620 cells after 48 hrs by sulforhodamine B assay; details: SW-620, 48 h; in short: as §2
HCT-15 = assay: Antiproliferative activity against human HCT15 cells after 48 hrs by sulforhodamine B assay; details: HCT-15, 48 h; in short: as §1
HT-29 = assay: Antiproliferative activity against human HT-29 cells after 48 hrs by sulforhodamine B assay; details: HT-29, 48 h; in short: as §1
HCT-116 = assay: Antiproliferative activity against human HCT116 cells after 48 hrs by sulforhodamine B assay; details: HCT-116, 48 h; in short: as §1
[1] = Antiproliferative activity against human HCC2998 cells after 48 hrs by sulforhodamine B assay; details: HCC 2998, 48 h; in short: as §1
COLO 205 = assay: Antiproliferative activity against human COLO205 cells after 48 hrs by sulforhodamine B assay; details: COLO 205, 48 h; in short: as §1
SNB-75 = assay: Antiproliferative activity against human SNB75 cells after 48 hrs by sulforhodamine B assay; details: SNB-75, 48 h; in short: as §2
SF-295 = assay: Antiproliferative activity against human SF295 cells after 48 hrs by sulforhodamine B assay; details: SF-295, 48 h; in short: as §1
T47D = assay: Antiproliferative activity against human T47D cells after 48 hrs by sulforhodamine B assay; in short: as §2
MDA-MB-231 = assay: Antiproliferative activity against human MDA-MB-231 cells after 48 hrs by sulforhodamine B assay; details: MDA-MB-231, 48 h; in short: as §1
UO-31 = assay: Antiproliferative activity against human UO31 cells after 48 hrs by sulforhodamine B assay; details: UO-31, 48 h; in short: as §2
RXF 393 = assay: Antiproliferative activity against human RXF393 cells after 48 hrs by sulforhodamine B assay; details: RXF 393, 48 h; in short: as §1
786-0 = assay: Antiproliferative activity against human 786-0 cells after 48 hrs by sulforhodamine B assay; details: 786-0, 48 h; in short: as §1
[2] = read-out: pLC50 (the source's name) (converted)

CN1CCN(CCCn2c(=O)c3sc4ncccc4c3n3nnc(-c4ccccc4)c23)CC1
GI50 (SK-OV-3): 8.91 µM | LC50 (SK-OV-3): 28.2 µM | TGI (SK-OV-3; read-out: pTGI (converted)): 15.8 µM | GI50 (DU-145): 5.89 µM | LC50 (DU-145): 25.1 µM | TGI (DU-145; read-out: pTGI (converted)): 12.3 µM | GI50 (OVCAR-5): 8.91 µM | LC50 (OVCAR-5): 32.4 µM | TGI (OVCAR-5; read-out: pTGI (converted)): 17 µM | GI50 (NCI/ADR-RES): 7.24 µM | LC50 (NCI/ADR-RES): 28.2 µM | TGI (NCI/ADR-RES; read-out: pTGI (converted)): 14.1 µM | GI50 (NCI-H322M): 6.17 µM | LC50 (NCI-H322M): 26.9 µM | TGI (NCI-H322M; read-out: pTGI (converted)): 12.9 µM | GI50 (HOP-92): 5.75 µM | CC50 (HOP-92; [2]): 28.8 µM | TGI (HOP-92; read-out: pTGI (converted)): 12.9 µM | GI50 (A549): 6.76 µM | LC50 (A549): 28.2 µM | TGI (A549; read-out: pTGI (converted)): 13.8 µM | GI50 (UACC-62): 8.91 µM | LC50 (concentration killing 50% of cells) (UACC-62): 29.5 µM | TGI (UACC-62; read-out: pTGI (converted)): 16.2 µM | GI50 (SK-MEL-5): 7.24 µM | LC50 (SK-MEL-5): 26.3 µM | TGI (SK-MEL-5; read-out: pTGI (converted)): 13.8 µM | GI50 (SK-MEL-28): 8.71 µM | LC50 (SK-MEL-28): 28.2 µM | TGI (SK-MEL-28; read-out: pTGI (converted)): 15.8 µM | GI50 (SK-MEL-2): 8.71 µM | LC50 (SK-MEL-2): 31.6 µM | TGI (SK-MEL-2; read-out: pTGI (converted)): 16.6 µM | GI50 (MDA-MB-435): 1.17 µM | LC50 (MDA-MB-435): 13.2 µM | TGI (MDA-MB-435; read-out: pTGI (converted)): 3.02 µM | GI50 (Malme-3M): 9.33 µM | LC50 (Malme-3M): 33.9 µM | TGI (Malme-3M; read-out: pTGI (converted)): 17.8 µM | GI50 (RPMI-8226): 6.17 µM | CC50 (RPMI-8226; [2]): 40.7 µM | TGI (RPMI-8226; read-out: pTGI (converted)): 15.8 µM | GI50 (MOLT-4): 1.55 µM | LC50 (MOLT-4): 21.4 µM | TGI (MOLT-4; read-out: pTGI (converted)): 4.9 µM | GI50 (CCRF-CEM): 1.55 µM | LC50 (CCRF-CEM): 24.5 µM | TGI (CCRF-CEM; read-out: pTGI (converted)): 5.25 µM | GI50 (SW-620): 5.37 µM | LC50 (SW-620): 24.5 µM | TGI (SW-620; read-out: pTGI (converted)): 11.5 µM | GI50 (HCT-15): 6.17 µM | LC50 (HCT-15): 28.2 µM | TGI (HCT-15; read-out: pTGI (converted)): 13.2 µM | GI50 (HT-29): 2.88 µM | LC50 (HT-29): 23.4 µM | TGI (HT-29; read-out: pTGI (converted)): 9.55 µM | GI50 (HCT-116): 5.25 µM | LC50 (HCT-116): 26.3 µM | TGI (HCT-116; read-out: pTGI (converted)): 11.7 µM | GI50 [1]: 6.76 µM | LC50 [1]: 26.3 µM | TGI ([1]; read-out: pTGI (converted)): 13.5 µM | GI50 (COLO 205): 7.41 µM | LC50 (COLO 205): 28.8 µM | TGI (COLO 205; read-out: pTGI (converted)): 14.5 µM | GI50 (SNB-75): 6.76 µM | LC50 (concentration killing 50% of starting cells) (SNB-75): 25.7 µM | TGI (SNB-75; read-out: pTGI (converted)): 13.2 µM | GI50 (SF-295): 5.62 µM | LC50 (SF-295): 26.9 µM | TGI (SF-295; read-out: pTGI (converted)): 12.3 µM | GI50 (T47D): 7.94 µM | LC50 (T47D): 31.6 µM | TGI (T47D; read-out: pTGI (converted)): 15.8 µM | GI50 (MDA-MB-231): 6.92 µM | LC50 (MDA-MB-231): 26.9 µM | TGI (MDA-MB-231; read-out: pTGI (converted)): 13.5 µM | GI50 (UO-31): 5.13 µM | LC50 (UO-31): 28.2 µM | TGI (UO-31; read-out: pTGI (converted)): 12 µM | GI50 (RXF 393): 6.31 µM | LC50 (RXF 393): 28.2 µM | TGI (RXF 393; read-out: pTGI (converted)): 13.5 µM | GI50 (786-0): 7.41 µM | CC50 (786-0; [2]): 28.8 µM | TGI (786-0; read-out: pTGI (converted)): 14.5 µM
